tested on: A-375; assay: Cytotoxicity against human A375 cells after 96 hrs by MTT assay; format: functional, cell-based; settings: A-375, 96 h
Outline: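 A375 human melanoma cells (ATCC) in RPMI-1640 with 10% heat-inactivated FBS, 2 mM L-glutamine, penicillin/streptomycin/amphotericin B, 37 °C, 5% CO2. Plated at 5000 cells/well, attached overnight. Compounds added in 1% DMSO/medium over a log dilution range and left for 96 h. MTT then added for 4 h at 37 °C. Formazan dissolved in isopropanol/1 M HCl (96/4), read at 570 nm. Survival expressed as % of vehicle control, IC50 taken from sigmoidal curves. At least three experiments in triplicate.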

**Q.** `CNc1nc2ccccc2n2c(-c3cccc(OC)c3)cnc12` was tested. Which IC50 did it give?
**A.** 0.2 µM

**Q.** For `CNc1nc2ccccc2n2c(-c3cccc(C(F)(F)F)c3)cnc12`, which IC50 is on record?
**A.** 1.28 µM

**Q.** With `CNc1nc2ccccc2n2c(-c3cccc(O)c3)cnc12` as the compound, how does the IC50 read?
**A.** 0.56 µM

**Q.** How did the IC50 turn out when `CNc1nc2ccccc2n2c(-c3cccc(Br)c3)cnc12` was run?
**A.** 0.65 µM

**Q.** Which IC50 does the source give for `CNc1nc2ccccc2n2c(CCc3ccccc3)cnc12` here?
**A.** 1.57 µM

**Q.** For `CNc1nc2ccccc2n2c(-c3cccc(Cl)c3)cnc12`, which IC50 is on record?
**A.** 1.78 µM

**Q.** `CNc1nc2ccccc2n2c(-c3ccccc3OC)cnc12` was tested. Which IC50 did it give?
**A.** 122 µM

**Q.** How did the IC50 turn out when `CNc1nc2ccccc2n2c(-c3cccc(C(=O)O)c3)cnc12` was run?
**A.** 3.47 µM

**Q.** How did the IC50 turn out when `CNc1nc2ccccc2n2c(-c3cccc([N+](=O)[O-])c3)cnc12` was run?
**A.** 40 µM

**Q.** With `CNc1nc2ccccc2n2c(-c3cccc(F)c3)cnc12` as the compound, how does the IC50 read?
**A.** 24.9 µM

**Q.** For `CNc1nc2ccccc2n2c(-c3ccccc3)cnc12`, which IC50 is on record?
**A.** 2.19 µM

**Q.** How did the IC50 turn out when `CCOc1cccc(-c2cnc3c(NC)nc4ccccc4n23)c1` was run?
**A.** 0.3 µM

**Q.** Which IC50 does the source give for `CNc1nc2ccccc2n2c(-c3cccc(C#N)c3)cnc12` here?
**A.** 27 µM

**Q.** How did the IC50 turn out when `CNc1nc2ccccc2n2c(-c3ccoc3)cnc12` was run?
**A.** 74.1 µM

**Q.** Which IC50 does the source give for `CCOP(=O)(OCC)C(C)NC(=O)N(CCCl)N=O` (configuration not stated) [FOTEMUSTINE] here?
**A.** 173 µM

**Q.** For `CC(C)Cn1cnc2c(N)nc3ccccc3c21` [IMIQUIMOD], which IC50 is on record?
**A.** 70.3 µM

**Q.** Which IC50 does the source give for `CNc1nc2ccccc2n2c(-c3ccc(OC)cc3)cnc12` here?
**A.** 0.37 µM

Reference: ChEMBL document CHEMBL1153571, “New imidazo[1,2-a]quinoxaline derivatives: synthesis and in vitro activity against human melanoma” (Eur J Med Chem, 2009)
